The values below come from ChEMBL document CHEMBL1136003, “2-Amino-3-aroyl-4,5-alkylthiophenes: agonist allosteric enhancers at human A(1) adenosine receptors” (J Med Chem, 2002).

Usually inhibition stands for the share of the control response that was lost under treatment.

Assay [1] addresses T1, Adenosine receptor A1 (Homo sapiens) (UniProt P30542).
T1 sequence (whole entry): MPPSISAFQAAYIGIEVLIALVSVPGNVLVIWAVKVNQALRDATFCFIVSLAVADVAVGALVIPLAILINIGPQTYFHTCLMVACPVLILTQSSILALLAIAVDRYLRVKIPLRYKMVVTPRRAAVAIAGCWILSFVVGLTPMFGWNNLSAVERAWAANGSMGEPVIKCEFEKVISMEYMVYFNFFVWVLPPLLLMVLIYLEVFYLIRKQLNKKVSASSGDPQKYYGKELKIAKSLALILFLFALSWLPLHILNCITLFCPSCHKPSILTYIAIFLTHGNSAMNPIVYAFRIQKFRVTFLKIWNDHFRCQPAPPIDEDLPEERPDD
The experiment in a line: Inhibition of [3H]CPX binding to membrane of CHO-K cells stably expressing human adenosine A1 receptors. It is filed as cell membranes. Also on record: concentration or dose not given beside the values. Conditions: concentration not given here. In outline:
(§1)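 Triplicate assays with membranes (15 µg protein) from CHO-K cells expressing human A1AR. Buffer was 10 mM HEPES pH 7.4 with 1 mM EDTA, adenosine deaminase 1 u/mL, [3H]CPX (4 nM in membrane aliquot), and enhancer added as 200 µM in 10% DMSO. Footnote gives enhancer at 100 µM. NECA defined nonspecific binding. Incubated 3 h at room temperature, then filtered and counted.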

Assay [2] addresses T1, Adenosine receptor A1 (Homo sapiens). In words: Allosteric enhancer activity score measured by its ability to stabilize the agonist-receptor-G protein ternary complex at a concentration of 100 uM. In kind it is functional. In outline:
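Candidate enhancer added (100 µM) for 5 min, then dissociation started with 8-cyclopentyltheophylline plus GTPγS. Residual bound agonist after 10 min counted by filtration. Score = 100 × (B − Bo)/(Beq − Bo).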

For assay [3] the target is unchanged. The experiment in a line: Inhibition of [3H]CPX binding to CHO-K cell membrane expressing human Adenosine A1 receptor. In kind it is cell membranes. Also on record: concentration or dose not given beside the values. The conditions noted are these: concentration not given here. In outline: as §1

`COc1cccc(C(=O)c2c(N)sc3c2CCCCC3)c1`: the inhibition in assay [1] came out at 13%. In assay [2], the AE Score stood at 99%.
For `Nc1sccc1C(=O)c1ccc2ccccc2c1`, the AE Score in assay [2] was found to be 3.2%.
Still for that read-out and setting: under `Nc1sc2c(c1C(=O)c1ccc(Cl)cc1)CCC2` stands 70%; under `Nc1sc2c(c1C(=O)c1ccc(Cl)cc1)CCCCC2`, 65%; under `Cc1sc(N)c(C(=O)c2cccc(F)c2)c1C`, 0%.
Same read-out and setting: for `Nc1sccc1C(=O)c1cccc(Br)c1` the value was 0.2%.
For `Nc1sc2c(c1C(=O)c1ccc3ccccc3c1)CCC2`, the inhibition in assay [1] stood at 21%. Also, in assay [2], the AE Score was determined as 31%.
Take `Nc1sc2c(c1C(=O)c1cccc(Cl)c1)CCCC2`: the AE Score in assay [2] was found to be 70%. The inhibition in assay [3] turned out to be 78%.
Take `Nc1sccc1C(=O)c1ccc(Cl)cc1`: the AE Score in assay [2] was 0%.
Same read-out and setting: for `Nc1sccc1C(=O)c1ccc(F)cc1` the value was 0%.
In assay [1], `Nc1sc2c(c1C(=O)c1ccc(I)cc1)CCCCC2` displayed an inhibition of 9%. For the same compound, the AE Score in assay [2] came out at 96%.
Regarding `Cc1cc(C)c(C(=O)c2c(N)sc(C)c2C)c(C)c1`, the AE Score in assay [2] was found to be 0%.
In assay [1], `Nc1sc2c(c1C(=O)c1ccc(Br)cc1)CCCC2` registered an inhibition of 61%. In addition, the AE Score in assay [2] stood at 83%.
Consider `Nc1sccc1C(=O)c1ccc(Cl)c(Cl)c1`, for which the AE Score in assay [2] amounted to 1.7%.
Consider `Cc1sc(N)c(C(=O)c2cccc(C(F)(F)F)c2)c1C`, for which the AE Score in assay [2] amounted to 19%. Besides, the inhibition in assay [3] was 42%.
On the same counts, the results for `Nc1sccc1C(=O)c1ccccc1` are 0.2% and 15%.
With `Nc1sc2c(c1C(=O)c1cccc(Cl)c1)CCC2`, the AE Score in assay [2] turned out to be 13%. The compound also registered an inhibition in assay [3] of 56%.
For the compound `Nc1sccc1C(=O)c1cccc(F)c1`, in assay [2], the AE Score worked out at 0%.
The compound `Nc1sc2c(c1C(=O)c1cccc(Cl)c1)CCCCC2` gave an inhibition in assay [1] of 10%. Also, the AE Score in assay [2] worked out at 65%.
For `Nc1sc2c(c1C(=O)c1ccc3ccccc3c1)CCCC2`, the AE Score in assay [2] was 86%.
Still for that read-out and setting: under `Nc1sc2c(c1C(=O)c1cccc3ccccc13)CCCCC2` stands 81%; under `Nc1sc2c(c1C(=O)c1ccc(F)cc1)CCCCC2`, 22%; under `Nc1sc2c(c1C(=O)c1ccc3ccccc3c1)CCCCC2`, 75%.
Same read-out and setting: under `Nc1sc2c(c1C(=O)c1cccc(I)c1)CCCCC2` stands 86%; under `Cc1sc(C(=O)O)c(C(=O)c2ccccc2)c1C`, 0%.
Consider `Nc1sc2c(c1C(=O)c1cccc(F)c1)CCCC2`, for which the AE Score in assay [2] came to 22%. The inhibition in assay [3] is 35%.
On the same counts, the results for `Nc1sc2c(c1C(=O)c1cccc(Br)c1)CCC2` are 68% and 36%.
Turning to `Cc1sc(N)c(C(=O)c2cccc(Br)c2)c1C`, the AE Score in assay [2] turned out to be 16%.
With `Nc1sc2c(c1C(=O)c1ccc(F)cc1)CCC2`, in assay [2], the AE Score was 22%. This compound returned an inhibition in assay [3] of 40%.
Consider `Cc1cccc(C(=O)c2c(N)sc(C)c2C)c1`, for which, in assay [2], the AE Score came to 18%.
For the compound `Nc1sc2c(c1C(=O)c1cccc(F)c1)CCC2`, in assay [2], the AE Score turned out to be 16%.
Regarding `Nc1sc2c(c1C(=O)c1ccc(-c3ccccc3)cc1)CCCCC2`, the AE Score in assay [2] stood at 88%.
The same measure, in the same setting: under `Nc1sc2c(c1C(=O)c1ccc(-c3ccccc3)cc1)CCCC2` stands 33%.
With `Nc1sc2c(c1C(=O)c1ccc(I)cc1)CCCC2`, the inhibition in assay [1] was 62%. Besides, the AE Score in assay [2] was 86%.
On the same counts, the results for `Nc1sc2c(c1C(=O)c1ccc(C3CCCCC3)cc1)CCCC2` are 47% and 99%.
With `Nc1sccc1C(=O)c1cccc(Cl)c1`, the AE Score in assay [2] came to 0%.
The compound `CCOC(=O)c1c(N)sc2c1CCCC2` returned an inhibition in assay [1] of 53%. In assay [2], the AE Score worked out at 3.5%.
`N#Cc1ccc(C(=O)c2c(N)sc3c2CCCC3)cc1` had an inhibition in assay [1] of 21%. For the same compound, the AE Score in assay [2] was found to be 19%.
`Nc1sc2c(c1C(=O)c1ccc(-c3ccccc3)cc1)CCC2`: the AE Score in assay [2] worked out at 38%.
Consider `Cc1ccc(C(=O)c2c(N)sc3c2CCCC3)cc1`, for which the inhibition in assay [1] amounted to 36%. Also, the AE Score in assay [2] amounted to 19%.
On to `COc1ccc(C(=O)c2c(N)sc3c2CCCCC3)cc1`, for which the AE Score in assay [2] stood at 85%.
Compound `Nc1sc2c(c1C(=O)c1ccccc1)CCCC2` registered an inhibition in assay [1] of 42%. The AE Score in assay [2] was found to be 19%.
For `Nc1sc2c(c1C(=O)c1ccc(Br)cc1)CCCCC2`, in that order: 7% and 86%.
On the same counts, the results for `Nc1sc2c(c1C(=O)c1ccc(Cl)cc1)CCCC2` are 69% and 68%.
Take `Cc1sc(N)c(C(=O)c2ccc(-c3ccccc3)cc2)c1C`: the AE Score in assay [2] worked out at 12%.
Compound `Nc1sc2c(c1C(=O)c1cccc(Br)c1)CCCCC2` displayed an inhibition in assay [1] of 7%. In addition, the AE Score in assay [2] is 78%.
As for `Cc1sc(C(=O)O)c(C(=O)c2cccc(C(F)(F)F)c2)c1C`, the AE Score in assay [2] turned out to be 0%.
Still for that read-out and setting: for `Cc1sc(N)c(C(=O)c2ccccc2)c1C` the value was 9%.
Compound `Nc1sc2c(c1C(=O)c1ccc(F)cc1)CCCC2` returned an inhibition in assay [1] of 56%. For the same compound, the AE Score in assay [2] came out at 17%.
In the case of `Nc1sc2c(c1C(=O)c1ccc(C3CCCCC3)cc1)CCCCC2`, in assay [2], the AE Score amounted to 77%.
Still for that read-out and setting: under `Cc1sc(N)c(C(=O)c2cccc(Cl)c2)c1C` stands 14%.
As to `Nc1sc2c(c1C(=O)c1ccccc1)CCC2`, in assay [2], the AE Score was 20%. Also, the inhibition in assay [3] is 56%.
For `Nc1sc2c(c1C(=O)c1ccc(Br)cc1)CCC2`, the AE Score in assay [2] was determined as 62%. This compound also yielded an inhibition in assay [3] of 20%.
On the same counts, the results for `Nc1sc2c(c1C(=O)c1cccc(Br)c1)CCCC2` are 49% and 49%.
In turn, `Nc1sc2c(c1C(=O)c1ccccc1)CCCCC2` showed an inhibition in assay [1] of 68%. In addition, the AE Score in assay [2] was found to be 13%.
`CCOC(=O)c1c(N)sc2c1CCC2`: the AE Score in assay [2] was found to be 0.4%. The inhibition in assay [3] was determined as 58%.
`Cc1sc(C(=O)O)c(C(=O)c2ccc(-c3ccccc3)cc2)c1C`: the AE Score in assay [2] was 0%.
On to `CCOC(=O)c1c(N)sc2c1CCCCC2`, for which the inhibition in assay [1] was 38%. In assay [2], the AE Score was found to be 0.3%.
As for `Nc1sccc1C(=O)c1ccc(Br)cc1`, the AE Score in assay [2] amounted to 0.8%.
